This is a sample that favours compounds with a hit; in the whole collection about 2.9% have one here.
MEKK2wt PB1 HTS – raises or lowers MEK5 binding to wildtype human MEKK2 PB1 domain; Q9Y2U5; bead flow cytometry, Alexa488-MEK5 binding to MEKK2 WT; actives lie on both sides; binding response (% of control), % at 10 µM; 1.1% of 290,000 active; AID 1531; in the data active means binding response below about 67% or above about 130%
MEKK2 mut-MEK5 – signal of MEK5 binding to mutant human MEKK2 PB1 domain; bead flow cytometry, Alexa488-MEK5 binding to MEKK2 mutant; percent response, % at 10 µM; 0.35% of 290,000 active; in the data active means percent response above about 24%, passing the limit was not always enough
UBC13 polyUb – inhibitors of human UBC13 polyubiquitin chain formation | P61088 | TR-FRET | inhibition, % at 20 µM | 0.47% of 330,000 active | AID 485273; in the data active means inhibition above about 45%, passing the limit was not always enough
MEKK3 PB1 HTS – raises or lowers MEK5 binding to the human MEKK3 PB1 domain | Q99759 | bead-based flow cytometry, Alexa488-MEK5 binding to MEKK3; actives lie on both sides; 0 = blocked by unlabeled MEK5, 100 = vehicle | binding response (% of control), % at 10 µM | 1.4% of 290,000 active | AID 1529;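 active means binding response more than 3 SD above or below the average of its plate-row segment, actives on both sides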;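 further: Alexa488 bead fluorescence after subtracting the streptavidin-only scavenger bead signal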
Apaf-1 inh – blocks human Apaf-1 apoptosome activity | reconstituted apoptosome caspase-3 activity, DEVD-Rh110 fluorescence | inhibition, % at 20 µM | AID 489030 | 0.71% of 330,000 active | O14727; active means inhibition of at least 40% at 20 µM;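 further: plate controls were DMSO wells for no effect and DEVD-CHO caspase inhibitor wells for full effect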
Target sequence (O14727 whole entry, looked up): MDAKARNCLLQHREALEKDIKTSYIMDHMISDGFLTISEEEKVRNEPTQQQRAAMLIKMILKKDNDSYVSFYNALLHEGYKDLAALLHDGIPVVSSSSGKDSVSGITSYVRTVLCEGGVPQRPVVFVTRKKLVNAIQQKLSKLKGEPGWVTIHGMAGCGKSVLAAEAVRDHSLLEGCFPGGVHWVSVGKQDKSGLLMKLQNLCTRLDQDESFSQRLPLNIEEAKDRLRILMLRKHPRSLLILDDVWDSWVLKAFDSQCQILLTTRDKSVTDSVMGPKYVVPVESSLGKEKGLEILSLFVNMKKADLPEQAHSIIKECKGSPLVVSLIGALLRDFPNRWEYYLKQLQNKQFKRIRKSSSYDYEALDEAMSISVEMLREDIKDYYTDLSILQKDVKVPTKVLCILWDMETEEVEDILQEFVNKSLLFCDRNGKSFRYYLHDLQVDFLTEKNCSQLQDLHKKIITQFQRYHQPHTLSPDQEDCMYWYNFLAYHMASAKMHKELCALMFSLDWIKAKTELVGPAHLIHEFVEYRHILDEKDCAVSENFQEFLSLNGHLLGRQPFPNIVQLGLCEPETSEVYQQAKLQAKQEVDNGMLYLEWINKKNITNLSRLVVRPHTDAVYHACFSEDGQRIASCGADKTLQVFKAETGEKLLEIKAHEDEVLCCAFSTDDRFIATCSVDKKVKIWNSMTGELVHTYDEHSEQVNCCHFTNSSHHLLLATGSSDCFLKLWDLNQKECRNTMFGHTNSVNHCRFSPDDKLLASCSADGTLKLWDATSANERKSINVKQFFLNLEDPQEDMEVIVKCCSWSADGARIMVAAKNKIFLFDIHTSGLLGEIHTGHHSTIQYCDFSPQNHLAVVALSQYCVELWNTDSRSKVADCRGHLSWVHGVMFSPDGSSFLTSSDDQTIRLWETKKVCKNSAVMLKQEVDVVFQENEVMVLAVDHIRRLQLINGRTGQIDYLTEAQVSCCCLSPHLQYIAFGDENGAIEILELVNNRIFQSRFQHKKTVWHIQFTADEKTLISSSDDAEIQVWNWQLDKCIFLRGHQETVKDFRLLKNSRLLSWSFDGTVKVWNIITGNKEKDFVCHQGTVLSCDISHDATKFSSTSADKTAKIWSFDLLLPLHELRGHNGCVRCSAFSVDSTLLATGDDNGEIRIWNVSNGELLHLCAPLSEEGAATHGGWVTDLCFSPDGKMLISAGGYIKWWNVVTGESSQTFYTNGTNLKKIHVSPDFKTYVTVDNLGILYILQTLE
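System – cell-free apoptosome with Apaf-1, procaspase-3 and caspase-9 · Buffer or medium – pH 7.5 Hepes buffer with CHAPS, BSA, DTT · Also added – cytochrome c with DEVD-Rh110 · Times – 30 min compound preincubation, 50 min activation, room temperature · Technique – Rh110 fluorescence intensity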
MEKK2wt confirm – raises or lowers MEK5 binding to wildtype human MEKK2, retest; shares compounds with MEKK3 PB1 HTS; bead flow cytometry, Alexa488-MEK5 binding to MEKK2 WT; actives lie on both sides; binding response (% of control), % at 10 µM; 2.4% of 5,900 active; in the data active means binding response below about 16% or above about 210%; inactive means in between
MEKK2mut confirm – signal of MEK5 binding to mutant human MEKK2, retest. shares compounds with MEKK3 PB1 HTS. bead flow cytometry, Alexa488-MEK5 binding to MEKK2 mutant. percent response, % at 10 µM. 2% of 5,900 active; in the data active means percent response mostly above about 71%, no sharp cut-off; inactive means mostly below about 38%;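 further: higher means compound restores mutant binding toward wildtype level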
MEKK3-MEK5 inh – MEKK3-MEK5 PB1 inhibition, single concentration confirmation; 1.8% of 5,900 active; binding response (% of control), % at 10 µM; shares compounds with MEKK3 PB1 HTS; AID 1894; bead flow cytometry, Alexa488-MEK5 binding to MEKK3; hits give low values;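 active means binding response below 72% of control, or above a set upper limit, though filed actives all read lower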;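 further: 100% = DMSO only wells and 0% = binding blocked by excess unlabeled MEK5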
Starred values were filed as active, the others as inactive; [ ] = another dose, or the depositor's remark.

Screening COc1ccccc1-[n+]1c(C)cc(/C=C2\Sc3ccccc3N2C)cc1C returned MEKK2wt PB1 HTS 79, MEKK2 mut-MEK5 6, UBC13 polyUb -58, MEKK3 PB1 HTS 91 and Apaf-1 inh 5.
`Cn1ncc([N+](=O)[O-])c1C(=O)N/N=C/c1cccc([N+](=O)[O-])c1` gave MEKK2wt PB1 HTS 85, MEKK2 mut-MEK5 -9, UBC13 polyUb 5, MEKK3 PB1 HTS 90 and Apaf-1 inh -13.
For CCOc1ccc(NC(=O)CN(C)C(=O)c2cn3ccccc3n2)cc1OCC the results were UBC13 polyUb -5 and Apaf-1 inh -2.
C=C(C)CN=c1scc(C)n1/N=C/c1ccco1 was read as MEKK2wt PB1 HTS 85, MEKK2 mut-MEK5 -9, UBC13 polyUb -12, MEKK3 PB1 HTS 77*[inhibitor], Apaf-1 inh 6, MEKK2wt confirm 73, MEKK2mut confirm -11 and MEKK3-MEK5 inh 73.
Screening CC(C)Oc1ccc(C(=O)N2CCCc3ccccc32)cc1 returned MEKK2wt PB1 HTS 117, MEKK2 mut-MEK5 7, UBC13 polyUb 5, MEKK3 PB1 HTS 123*, Apaf-1 inh 10, MEKK2wt confirm 102, MEKK2mut confirm 2 and MEKK3-MEK5 inh 105.
For COc1ccc(S(=O)(=O)NC(C)C)cc1C(=O)N1CCOCC1 the results were MEKK2wt PB1 HTS -2.0*[inhibitor], MEKK2 mut-MEK5 -9, UBC13 polyUb 24, MEKK3 PB1 HTS 92, Apaf-1 inh -15, MEKK2wt confirm 99, MEKK2mut confirm 1 and MEKK3-MEK5 inh 102.
For CC(=O)Nc1ccc(S(=O)(=O)Nc2cccc(-n3c(C)nc4ccccc4c3=O)c2)cc1 the results were UBC13 polyUb -5 and Apaf-1 inh -7.
For NS(=O)(=O)c1cccc(NC(=O)Cn2nc(C(=O)O)c3ccccc3c2=O)c1 the results were MEKK2wt PB1 HTS 100, MEKK2 mut-MEK5 2, UBC13 polyUb 7, MEKK3 PB1 HTS 99 and Apaf-1 inh -8.
`O=C(CNC(=O)c1cccc(Br)c1)N/N=C/c1cc(Br)cc(Br)c1O` gave MEKK2wt PB1 HTS 123, MEKK2 mut-MEK5 22, UBC13 polyUb -37, MEKK3 PB1 HTS 151*, Apaf-1 inh 16, MEKK2wt confirm 108, MEKK2mut confirm 4 and MEKK3-MEK5 inh 105.
Screening CC12CCC(=O)N1C(C(=O)Nc1cccc(F)c1)CS2 (stereo not given) returned MEKK2wt PB1 HTS 110, MEKK2 mut-MEK5 8, UBC13 polyUb -5, MEKK3 PB1 HTS 107 and Apaf-1 inh -8.
Screening CNC[C@H](CC1CCCCC1)NC[C@H](CO)NCC1(c2ccccc2)CC1 returned MEKK2wt PB1 HTS 114, MEKK2 mut-MEK5 -1, UBC13 polyUb 20, MEKK3 PB1 HTS 103 and Apaf-1 inh 5.
Screening CC(=O)Nc1ccc(S(=O)(=O)N[C@@H](C)C(=O)OCc2ccc(Cl)cc2)cc1 returned MEKK2wt PB1 HTS 107, MEKK2 mut-MEK5 0, UBC13 polyUb 9, MEKK3 PB1 HTS 144*, Apaf-1 inh 7, MEKK2wt confirm 107, MEKK2mut confirm 0 and MEKK3-MEK5 inh 102.
`O=c1[nH]c2ccccc2n2cnnc12` gave MEKK2wt PB1 HTS 126, MEKK2 mut-MEK5 6, UBC13 polyUb 4, MEKK3 PB1 HTS 147*, Apaf-1 inh 4, MEKK2wt confirm 100, MEKK2mut confirm 6 and MEKK3-MEK5 inh 105.
Screening CC1(OC(=O)C2CCCC2)C(=O)C=C2C=C(c3ccsc3)N(CCN3CCOCC3)C=C2C1=O (stereo not given) returned MEKK2wt PB1 HTS 146*, MEKK2 mut-MEK5 4, UBC13 polyUb -80, MEKK3 PB1 HTS 120, Apaf-1 inh 38, MEKK2wt confirm 103, MEKK2mut confirm 0 and MEKK3-MEK5 inh 99.
COc1ccccc1N(C)S(=O)(=O)c1ccc(C)c(C(=O)Nc2nccs2)c1 was read as UBC13 polyUb -2 and Apaf-1 inh 10.
CCN(CC)c1ccc(/C=N/NC(=O)CN2CCCc3ccccc32)cc1 was read as MEKK2wt PB1 HTS 101, MEKK2 mut-MEK5 -1, UBC13 polyUb 2, MEKK3 PB1 HTS 139*, Apaf-1 inh 24, MEKK2wt confirm 96, MEKK2mut confirm -6 and MEKK3-MEK5 inh 100.
`COc1cc2sc3ccc(C#CC4(O)CCCCC4)cc3c(=O)c2cc1OC` gave MEKK2wt PB1 HTS 91, MEKK2 mut-MEK5 -6, UBC13 polyUb 14, MEKK3 PB1 HTS 101 and Apaf-1 inh 3.
For Cc1cccc2cc(CN(Cc3ccccc3)C(=O)N(C)C)c(=O)[nH]c12 the results were MEKK2wt PB1 HTS 126, MEKK2 mut-MEK5 6, UBC13 polyUb 0, MEKK3 PB1 HTS 127*, Apaf-1 inh 4, MEKK2wt confirm 96, MEKK2mut confirm -8 and MEKK3-MEK5 inh 96.
O=C(/C=N/O)NCc1ccncc1 was read as MEKK2wt PB1 HTS 125, MEKK2 mut-MEK5 15, UBC13 polyUb 0, MEKK3 PB1 HTS 123*, Apaf-1 inh -6, MEKK2wt confirm 96, MEKK2mut confirm -1 and MEKK3-MEK5 inh 98.
C=CCN(C(=O)c1csnn1)C(C(=O)NCc1ccc(F)cc1)c1cccs1 (stereo not given) was read as MEKK2wt PB1 HTS 96, MEKK2 mut-MEK5 -5, UBC13 polyUb 6, MEKK3 PB1 HTS 100 and Apaf-1 inh 2.
`COC(=O)c1ccnc(/C=N/O)c1` gave MEKK2wt PB1 HTS 85, MEKK2 mut-MEK5 -10, UBC13 polyUb 0, MEKK3 PB1 HTS 80*[inhibitor], Apaf-1 inh 0, MEKK2wt confirm 96, MEKK2mut confirm -6 and MEKK3-MEK5 inh 102.
Screening CCC(C)(C)NC(=O)CN(CCc1cccc(C)c1)C(=O)c1csnn1 returned MEKK2wt PB1 HTS 93, MEKK2 mut-MEK5 -6, UBC13 polyUb -9, MEKK3 PB1 HTS 92 and Apaf-1 inh -8.
Screening O=C(c1cc(COc2c(F)cccc2F)on1)N1C[C@H]2CC[C@H]1C2 returned MEKK2wt PB1 HTS 68, MEKK2 mut-MEK5 -24, UBC13 polyUb -3, MEKK3 PB1 HTS 49*[inhibitor], Apaf-1 inh 13, MEKK2wt confirm 18, MEKK2mut confirm -26 and MEKK3-MEK5 inh 39*.
Screening NNC(=O)[C@@H]1C[C@@H]1c1ccccc1 returned MEKK2wt PB1 HTS 111, MEKK2 mut-MEK5 0, UBC13 polyUb 1, MEKK3 PB1 HTS 153*, Apaf-1 inh -3, MEKK2wt confirm 84, MEKK2mut confirm -13 and MEKK3-MEK5 inh 84.
CC(C)(C)NC(=O)NC(=O)CSc1n[nH]c(-c2ccccc2Br)n1 was read as MEKK2wt PB1 HTS 101, MEKK2 mut-MEK5 -2, UBC13 polyUb 4, MEKK3 PB1 HTS 103 and Apaf-1 inh 3.

Screening results from PubChem.
